From ChEMBL document CHEMBL1127491, “Sulfinosine congeners: synthesis and antitumor activity in mice of certain N9-alkylpurines and purine ribonucleosides” (J Med Chem, 1994)

Columns and labels:
Mus musculus [1] = experiment: Maximum soluble dosage which induces toxicity in mice when administered intraperitoneally was determined; format: organism-based; conditions: in vivo, ip
How it was run: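 Drug was solubilized just before use and given as a single ip bolus at 0.01 mL/g, 24 h after ip inoculation of 1 x 10^6 L1210 cells in BD2F1 mice. This gave a dose 10 times the solubility (mg/mL) in mg/kg. Deaths were assigned to compound toxicity or leukemia by temporal pattern of death and necropsy findings.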

L1210 = experiment: Percentage of viable L1210 leukemia cells killed by single treatment with the compound; format: ADME, cell-based; conditions: mouse
Mus musculus [2] = organism: Mus musculus; experiment: Antileukemic activity in BD2F1 mice inoculated with 1 x 10E6 L1210 cells.; format: functional
How it was run: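 BD2F1 mice were inoculated ip on day 0 with 1 x 10^6 L1210 cells and given one ip bolus 24 h later (0.01 mL/g; water or Me2SO vehicle; dose 10x solubility in mg/mL, lowered if lethally toxic). Controls got saline. Six mice per group. %T/C = mean treated life span / mean control life span x 100, pooled over four studies with 10 controls each.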

Structure (SMILES) | Dosage (Mus musculus [1]) [mg/kg] | Cells killed (L1210) [%] | T/C (Mus musculus [2]) [%]
CCCCCn1cnc2c(SN)nc(N)nc21 | 47 | 70 | 118
C[S+]([O-])c1nc(N)nc2c1ncn2[C@H]1C[C@H](O)[C@@H](CO)O1 (stereo partly drawn) | 800 |  | 
CCCCCCn1cnc2c(S)ncnc21 | 44 | 87 | 147
CCCCCCn1cnc2c(SN)nc(N)nc21 | 105 | 87 | 119
CCCCCn1cnc2c(S)ncnc21 | 41 | 91 | 141
CSc1nc(N)nc2c1ncn2[C@@H]1O[C@H](CO)[C@@H](O)[C@H]1O | 37 | 0 | 98
CS(=O)(=O)c1nc(N)nc2c1ncn2C1O[C@H](CO)[C@@H](O)[C@H]1O (stereo partly drawn) | 104 | 0 | 96
CCCCCn1cnc2c(S)nc(N)nc21 | 40 | 92 | 149
Nc1nc([S+]([O-])Cc2ccccc2)c2ncn(C3O[C@H](CO)[C@@H](O)[C@H]3O)c2n1 (stereo partly drawn) | 37 | 97 | 137
CCCCCCn1cnc2c(S)nc(N)nc21 | 110 | 72 | 118
CCCCCn1cnc2c([S+](N)[O-])ncnc21 (stereo not drawn) | 480 | 90 | 134
CCCCCn1cnc2c([S+](N)[O-])nc(N)nc21 (stereo not drawn) | 106 | 72 | 117
Nc1nc([S+](N)[O-])c2ncn(CCCCCCO)c2n1 (stereo not drawn) | 39 | 96 | 139
CCCCCCn1cnc2c([S+](N)[O-])nc(N)nc21 (stereo not drawn) | 460 | 93 | 121
CSc1nc(N)nc2c1ncn2[C@H]1C[C@H](O)[C@@H](CO)O1 | 800 |  | 
CCCCCCn1cnc2c([S+](N)[O-])ncnc21 (stereo not drawn) | 800 |  | 
C[S+]([O-])c1nc(N)nc2c1ncn2C1O[C@H](CO)[C@@H](O)[C@H]1O (stereo partly drawn) | 480 | 71 | 114
Nc1nc(S(=O)(=O)Cc2ccccc2)c2ncn(C3O[C@H](CO)[C@@H](O)[C@H]3O)c2n1 (stereo partly drawn) | 104 | 76 | 115
CCCCCCn1cnc2c(SN)ncnc21 | 410 | 75 | 116
NSc1nc(N)nc2c1ncn2C1O[C@H](CO)[C@@H](O)[C@H]1O (stereo partly drawn) | 22 | 99.8 | 170
CS(=O)(=O)c1nc(N)nc2c1ncn2[C@H]1C[C@H](O)[C@@H](CO)O1 | 800 |  | 
Nc1nc([S+](N)[O-])c2ncn(C3O[C@H](CO)[C@@H](O)[C@H]3O)c2n1 (stereo partly drawn) | 173 | 99.8 | 167
